Rpn11 inh: Rpn11 (human) deubiquitinase inhibition. O00487. human 26S proteasome, Ub4-pepOG fluorescence polarization; 20S core pre-blocked with epoxomicin. inhibition, % at 20 µM. actives 0.59% (n = 360,000). AID 588493;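 active = inhibition at 20 µM, scaled to each plate's controls, above about 33%, limit read from the data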
TPT1 inhibitor: C. albicans TPT1 enzyme inhibition; recombinant caTPT1, FP RNA substrate dephosphorylation; AID 1962; inhibition, % at 5 µM; actives 0.81% (n = 300,000);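 active = inhibition above the mean of all tested compounds plus 3 SD, set per screening campaign, cut at about 24% in these data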
CSN deneddyl inh: inhibitors of human CSN-mediated cullin deneddylation. Q92905. Purified CSN, SCF-Nedd8-OG deneddylation, fluorescence polarization. inhibition, % at 12.5 µM. actives 0.38% (n = 360,000). AID 651999;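 active = pattern-corrected inhibition above about 35%, with an unprinted fluorescence ratio check between 0.5 and 1.5, limit read from the data, passing the limit was not always enough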
Target sequence (Q92905 whole entry, looked up, one chain of several): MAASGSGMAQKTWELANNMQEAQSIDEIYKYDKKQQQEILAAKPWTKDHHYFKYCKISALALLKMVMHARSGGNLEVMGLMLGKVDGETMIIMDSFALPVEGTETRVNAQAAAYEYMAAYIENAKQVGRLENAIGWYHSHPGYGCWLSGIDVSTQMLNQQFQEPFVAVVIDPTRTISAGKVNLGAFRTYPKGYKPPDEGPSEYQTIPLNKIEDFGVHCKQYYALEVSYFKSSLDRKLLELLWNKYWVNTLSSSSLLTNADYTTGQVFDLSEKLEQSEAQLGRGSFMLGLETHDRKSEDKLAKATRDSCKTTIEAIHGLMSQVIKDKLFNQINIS
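test system = HEK293T-derived human Csn5 enzyme | amount = 0.24 nM Csn5 enzyme, final concentration | medium = Tris/NaCl/DTT buffer, pH 7.5 | schedule = 90 min reaction at room temperature | signal = FP | evaluation = inhibition of Csn5 cleavage, % | compound dosing = single dose of 12.5 µM compound with 0.25% DMSO | probe or stimulus = 10 nM SCFSkp2-Nedd8OG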
aDG glyco act: alpha-DG glycosylation activation; Pro5-aDG cells, alpha-DG glycosylation AlphaScreen (IIH6); 0% Pro5, 100% B10-LARGE cell signal; activation, % at 10 µM; actives 0.22% (n = 360,000); AID 624168;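 active = activation of at least 8% versus controls, or a plate z-score of at least 8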;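 also: Pro5 are CHO cells carrying HIG-tagged alpha-DG that lacks glycosylation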
HNF4A DNA FP: change in binding of human HNF4 alpha to DNA | activity change, % at 10 µM | P41235 | AID 1224865 | HNF4a-FITC DNA binding, fluorescence polarization, 1 h | actives 0.3% (n = 360,000); in the data active = activity change above about 30%, passing the limit was not always enough
XiGFP reactiv: activators of X-chromosome reactivation in mouse fibroblasts; XiGFP mouse fibroblasts, % GFP-positive cells imaging, 3 d; cells co-treated with 5-aza-dC sensitizer; scaled so ellipticine positive control = 100%; AID 743238; actives 0.055% (n = 360,000); activation, % at 7.58 µM;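 active = mean normalized replicate activation at least 10% and every replicate at or above 10%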
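System: 68-5-11 XiGFP fibroblast line; Timing: 3 days compound exposure; Compound dosing: one concentration, pinned; Benchmarks: positive control ellipticine, 6 µM final; Buffer or medium: DMEM containing 5-aza-dC.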
Numbers stand for hits. Shown are actives, neighbours in structure and some others; about 1.3% of the full set was active somewhere.

Results for CCOC(=O)/C=c1\s/c(=C\c2ccc3c(c2)OCCO3)c(=O)n1CC(=O)NCC1CCCO1 (stereo unspecified) ?
Rpn11 inh: inactive; TPT1 inhibitor: inactive; CSN deneddyl inh: inactive; aDG glyco act: inactive; HNF4A DNA FP: inactive

How did CCOC(=O)c1c(NC(=O)CC2Nc3ccccc3NC2=O)sc(C)c1C (stereo unspecified) do in these assays?
Rpn11 inh: inactive; TPT1 inhibitor: inactive; CSN deneddyl inh: inactive; aDG glyco act: inactive; HNF4A DNA FP: 52; XiGFP reactiv: inactive

What do the screens show for `O=[N+]([O-])c1ccc(Nc2c3ccccc3nc3ccccc23)cc1`?
Rpn11 inh: inactive; CSN deneddyl inh: inactive; aDG glyco act: inactive; HNF4A DNA FP: inactive; XiGFP reactiv: inactive

How did O=C(C[C@H]1C[C@H](C(=O)N2CCOCC2)[C@@]2(CCC3CCCC3)c3[nH]c4cc(-c5ccco5)ccc4c3CCN2C1=O)NCCc1ccccn1 do in these assays?
Rpn11 inh: inactive; CSN deneddyl inh: inactive; aDG glyco act: inactive; HNF4A DNA FP: inactive; XiGFP reactiv: inactive

How did CC1=C(SCc2ccccc2)C(=O)c2ccccc2C1=O do in these assays?
Rpn11 inh: inactive; CSN deneddyl inh: inactive; aDG glyco act: inactive; HNF4A DNA FP: inactive; XiGFP reactiv: inactive

How did COC1=CC(=O)c2c(ccc3ncnc(N)c23)C1=O do in these assays?
Rpn11 inh: inactive; CSN deneddyl inh: inactive; aDG glyco act: inactive; HNF4A DNA FP: inactive; XiGFP reactiv: 19

Results for O=C(Nc1ccc(F)cc1)N[C@H]1CC[C@H](CCNC(=O)c2ccccc2F)O[C@H]1CO ?
XiGFP reactiv: inactive

What do the screens show for `COc1ccc(S(=O)(=O)NCc2cccnc2)cc1NC(=O)c1ccccc1C`?
Rpn11 inh: 64.0; CSN deneddyl inh: inactive; aDG glyco act: inactive; HNF4A DNA FP: inactive; XiGFP reactiv: inactive

Results for CCOc1cc(/C=C2\CN(C)C/C(=C\c3ccc(O)c(OCC)c3)C2=O)ccc1O ?
Rpn11 inh: inactive; TPT1 inhibitor: inactive; CSN deneddyl inh: inactive; aDG glyco act: inactive; HNF4A DNA FP: inactive; XiGFP reactiv: inactive

What do the screens show for `O=C(Oc1c(Cl)cc(Cl)c2cccnc12)c1cccc([N+](=O)[O-])c1`?
Rpn11 inh: 48.8; TPT1 inhibitor: inactive; CSN deneddyl inh: inactive; aDG glyco act: inactive; HNF4A DNA FP: inactive

Results for C[C@@H]1CN([C@@H](C)CO)C(=O)Cc2cc(NC(=O)C3CCCCC3)ccc2O[C@@H]1CN(C)S(=O)(=O)c1ccc(F)cc1 ?
XiGFP reactiv: inactive

How did Cc1cccn2c(=O)c3cc(C(=O)NC(C)C)c(=N)n(Cc4ccncc4)c3nc12 do in these assays?
Rpn11 inh: inactive; TPT1 inhibitor: inactive; CSN deneddyl inh: inactive; aDG glyco act: inactive; HNF4A DNA FP: 52

Results for C=CC[n+]1c(/C=C2\C=Cc3cc(C)ccc3N2CC)ccc2ccccc21 ?
Rpn11 inh: inactive; TPT1 inhibitor: inactive; CSN deneddyl inh: inactive; aDG glyco act: inactive; HNF4A DNA FP: 37.6; XiGFP reactiv: inactive

Results for Fc1ccc(CN2[C@@H]3CN(CC(F)(F)F)C[C@H]2C3c2ccccc2)cc1 (stereo partly specified) ?
XiGFP reactiv: inactive

How did COc1ccc(NC(=O)/C(=C\c2ccncc2)NC(=O)c2ccccc2)cc1 do in these assays?
Rpn11 inh: inactive; TPT1 inhibitor: inactive; CSN deneddyl inh: 49.5; aDG glyco act: inactive; HNF4A DNA FP: inactive; XiGFP reactiv: inactive

Results for CC(C)(C)NC(=O)C1(C)CCC(=O)N1C1CCN(Cc2ccccc2)CC1 (stereo unspecified) ?
Rpn11 inh: inactive; CSN deneddyl inh: 85.7; aDG glyco act: inactive; HNF4A DNA FP: inactive; XiGFP reactiv: inactive

Results for Cc1c(OC(C)C(=O)NCCN2CCOCC2)ccc2c3c(c(=O)oc12)CCCC3 (stereo unspecified) ?
Rpn11 inh: inactive; TPT1 inhibitor: inactive; CSN deneddyl inh: 41; aDG glyco act: inactive; HNF4A DNA FP: inactive; XiGFP reactiv: inactive

How did Cc1cc(-c2ccc(Br)s2)nc(-n2cccc2)n1 do in these assays?
Rpn11 inh: inactive; CSN deneddyl inh: inactive; aDG glyco act: inactive; HNF4A DNA FP: 50; XiGFP reactiv: inactive

Results for O=[N+]([O-])c1ccccc1N/N=C/c1c[nH]c2ccccc12 ?
Rpn11 inh: inactive; TPT1 inhibitor: inactive; CSN deneddyl inh: inactive; aDG glyco act: inactive; HNF4A DNA FP: inactive

How did Cc1nnc(N2CCCC(C(=O)NCc3cccc(F)c3)C2)c2nn(-c3ccccc3)c(C)c12 (stereo unspecified) do in these assays?
Rpn11 inh: inactive; TPT1 inhibitor: inactive; CSN deneddyl inh: inactive; aDG glyco act: inactive; HNF4A DNA FP: inactive; XiGFP reactiv: inactive

Results for O=C(C[C@H]1C=C[C@@H](NC(=O)NC2CCCCC2)[C@H](CO)O1)NCc1ccc(F)cc1 ?
XiGFP reactiv: inactive

Screening results: PubChem BioAssay, several laboratories
